# The list is not random: actives were taken first. Their share in the collection is about 2.9%.
# TCR-CD3 inh: human TCR-CD3 binding inhibition. TAMRA-labeled TCR probe fluorescence, biochemical. inhibition, % at 9.4 µM. actives 0.37% (n = 360,000). AID 651800; in the data active = inhibition above about 19%;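 note: recombinant mutant TCR 2C K166C tagged with TAMRA read by polarization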
# HTRA1 inh: inhibitors of human serine peptidase HTRA1; recombinant HTRA1, FP-rhodamine activity-based probe, fluorescence polarization; inhibition, % at 5.96 µM; actives 0.5% (n = 340,000); AID 504803; in the data active = inhibition above about 36%
# PAD4 inh: blocks human protein arginine deiminase 4 | Q9UM07 | recombinant PAD4, RCA probe fluorescence polarization | inhibition, % at 6.36 µM | actives 0.41% (n = 330,000) | AID 485272;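 active = percent inhibition above a cutoff equal to the mean of all tested compounds plus 3 SD, cut at about 15% in these data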
# ABHD4 inh: inhibits mouse alpha/beta hydrolase domain 4. AID 720543. Q8VD66. inhibition, % at 8.92 µM. actives 0.54% (n = 370,000). purified mABHD4, FP-Rh probe fluorescence polarization;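 active = inhibition exceeding the mean over every tested compound plus 3 SD, cut at about 30% in these data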
#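 Material: mouse ABHD4 enzyme, wild type; Benchmarks: S159A mutant high control, sample median low control; Buffer or medium: HEPES pH 7.0, NaCl, Pluronic buffer; Signal: fluorescence polarization; Read-out: percent inhibition of probe binding, normalized to plate controls; Timing: pre-incubation 45 min, probe exposure 60 min, at 25 °C; Dosing: 8.92 µM, single dose.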
# PRMT1 FP inh: PRMT1 (human) inhibition, primary screen | Q99873 | recombinant PRMT1, activity-based probe fluorescence polarization | inhibition, % at 2.79 µM | actives 1.3% (n = 370,000) | AID 652257;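 active = inhibition above about 21% made by adding two undisclosed values, limit read from the data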
# SIAE primary: human SIAE inhibition, primary screen. Q9HAT2. SIAE FP-Rh probe binding, fluorescence polarization. inhibition, % at 9.66 µM. actives 0.69% (n = 370,000);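 active = inhibition above a cutoff: mean of compounds within the control limits plus 3 SD of those, cut at about 17% in these data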
# Target sequence (Q9HAT2 whole entry, looked up): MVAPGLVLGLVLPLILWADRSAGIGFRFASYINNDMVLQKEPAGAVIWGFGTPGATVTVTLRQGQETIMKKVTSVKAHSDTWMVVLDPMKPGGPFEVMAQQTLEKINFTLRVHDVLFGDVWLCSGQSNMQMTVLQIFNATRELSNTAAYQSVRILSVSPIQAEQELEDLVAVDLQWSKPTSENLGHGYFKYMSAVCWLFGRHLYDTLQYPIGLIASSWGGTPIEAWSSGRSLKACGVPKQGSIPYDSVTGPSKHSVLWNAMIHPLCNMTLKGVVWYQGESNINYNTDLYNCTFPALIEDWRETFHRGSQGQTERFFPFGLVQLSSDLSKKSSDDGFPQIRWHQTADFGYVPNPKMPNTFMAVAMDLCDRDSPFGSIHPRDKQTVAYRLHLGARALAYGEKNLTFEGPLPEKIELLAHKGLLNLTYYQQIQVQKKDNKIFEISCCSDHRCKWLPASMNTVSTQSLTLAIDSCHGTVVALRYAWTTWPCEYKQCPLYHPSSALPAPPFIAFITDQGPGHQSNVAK
# SIAE inh conf: human SIAE inhibition, confirmation; shares compounds with SIAE primary; SIAE FP-Rh activity-based probe, fluorescence polarization; inhibition, % at 9.66 µM; actives 13% (n = 2,300);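 active = mean inhibition of the replicates above the hit cutoff set in the primary screen, cut at about 17% in these data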;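 note: inhibitors lower polarization as more probe stays unbound to SIAE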
# Hits are given with their value; . = inactive; / = no result given.
SMILES,TCR-CD3 inh,HTRA1 inh,PAD4 inh,ABHD4 inh,PRMT1 FP inh,SIAE primary,SIAE inh conf
COCc1cc(N2CCNC[C@@H]2C)ccc1N1CCN(Cc2ccccc2)[C@H](C)C1,.,/,/,.,.,17.3,.
O=C(CSc1nnc(-c2cccnc2)n1-c1ccc(Cl)cc1)c1ccc(F)cc1,/,/,/,.,.,.,/
COc1ccc(/C=N/NC(=O)c2nnn(-c3nonc3N)c2-c2cccc(OC)c2)cc1,.,.,.,.,.,.,/
CCS(=O)(=O)C1=NN2C(=N)/C(=C\c3ccc(OC(=O)c4ccco4)c(Br)c3)C(=O)N=C2S1,/,/,.,/,/,/,/
O=C(COCc1ccccc1)N1CC[C@H]2[C@H](CCCN2Cc2ccc(F)cc2)C1,/,/,/,.,.,.,/
NNC(=O)c1cc(-c2cccs2)nc2ccccc12,.,.,.,.,.,.,/
COCCN(CC(=O)Nc1cccc(C)c1C)C(=O)c1oc2c(Cl)cccc2c1C,.,.,.,.,.,28,.
CC[C@H]1C=C[C@@H](C(=O)NS(=O)(=O)c2ccc(C)cc2)N(C(C)=O)C1,/,/,/,.,.,.,/
COc1ccc(-c2ccc(/C=C(\NC(=O)c3ccccc3)C(=O)N3CCOCC3)o2)cc1,.,.,.,.,.,17,.
O=C(Cn1nnc(-c2ccc(N3CCOCC3)cc2)n1)c1ccc(F)cc1,/,/,/,.,.,.,/
Cc1ccc(S(=O)(=O)N2CN(Cc3ccco3)c3nc4ccccc4nc32)cc1C,.,.,.,.,.,.,/
O=C(OCCN1CCN(C2CN(Cc3cn(Cc4ccccc4C(F)(F)F)nn3)S(=O)(=O)C2)CC1)c1cc2ccccc2o1 (centres undefined),/,/,/,.,.,.,/
C[C@]12CCC(=O)C=C1C=C[C@@H]1[C@@H]2CC[C@@]2(C)[C@H]1CC[C@@]21CCC(=O)O1,.,.,/,.,.,19,.
COc1cccc2[nH]c3ccccc3c(=O)c12,/,.,.,/,/,/,/
CCOC(=O)/C(C)=N/Nc1nc(-c2ccc(NC(C)=O)cc2)cs1,.,/,.,.,.,20,.
Cn1nc(C(=O)OCc2ccc(F)cc2)c2ccccc2c1=O,.,.,.,.,.,.,/
CCOC(=O)c1c(/N=C/C2=C(O)CCCC2=O)sc(C)c1C,.,.,.,.,.,18,.
COC(=O)c1ccc(CSc2nc3ccccc3s2)o1,.,.,.,.,.,.,/
COc1cccc2c(=O)c3c(oc12)CCCC3,.,.,/,.,.,.,/
O=C(Nc1ccccc1)Nc1csc2ccccc12,.,/,.,.,.,18,.
COc1ccc(C(=O)NNC2=Nc3cccc4cccc2c34)cc1,.,.,.,.,.,.,/
Cc1ccc(-c2cc(-c3nnc(SCC(=O)Nc4ccccc4-c4ccccc4)n3N)[nH]n2)cc1,/,/,/,.,.,.,/
O=[N+]([O-])c1ccc(O)c(/C=N/Nc2nc3ccccc3[nH]2)c1,.,.,.,.,.,19,.
O=C(Nc1ccc(Nc2ccccc2)cc1)Nc1ccccc1Cl,.,.,.,.,.,24,.
CC1CN(S(=O)(=O)c2ccc(C(=O)NC3CCCCC3)cc2)CC(C)O1 (centres undefined),.,.,.,.,.,18,.
SMILES,TCR-CD3 inh,HTRA1 inh,PAD4 inh,ABHD4 inh,PRMT1 FP inh,SIAE primary,SIAE inh conf
CCOc1ccc(S(=O)(=O)Nc2ncn[nH]2)cc1,.,.,.,.,.,.,/
CCNCc1ccccc1OCc1ccccc1,.,.,.,.,.,.,/
CCOC(=O)c1sc(Nc2nc3c(OC)cccc3s2)cc1C,.,.,.,.,.,19,.
CC(Sc1nnc(Nc2ccccc2)s1)C(=O)Nc1nc(-c2ccccc2)cs1 (centres undefined),.,.,.,.,.,22,.
COc1ccccc1C(=O)N/C(=C\c1cn(C)c2ccccc12)C(=O)N1CCOCC1,.,.,.,.,.,21,.
FC(F)Oc1ccc(NC(=S)NNc2ccnc3cc(Cl)ccc23)cc1,.,.,.,.,.,35,.
O=C(Nc1ccc(N2CCCCC2)cc1)c1ccc([N+](=O)[O-])o1,.,.,.,.,.,19,.
Cc1ccc(NC(=O)COC(=O)c2ccccc2F)cc1S(=O)(=O)N1CCCCC1,.,.,/,.,.,.,/
COc1ccc(-n2nnc3c(=O)n(CC(=O)Nc4cc(C)on4)cnc32)cc1OC,.,.,.,.,.,24,.
CC(=O)Nc1ccc(S(=O)(=O)Nc2cccc(-n3cnnn3)c2)cc1,.,.,.,.,.,.,/
O=C(/C=C/c1ccco1)NC(=S)Nc1cccc([N+](=O)[O-])c1,.,.,.,.,.,23,.
CCN(CC)C1=NC=CC(c2ccccc2)=CC1C (centres undefined),.,.,.,.,.,28,.
CCOC(=O)CNC(=O)CSc1nnc(-c2ccccc2)n1CC,/,/,/,.,.,.,/
O=C1C(Cl)=C(N2CCCCC2)C(=O)N1Cc1ccccc1,.,.,.,.,.,18,.
COc1ccc2c(c(-c3ccccc3)cn2C)c1-c1ccccc1,/,/,/,.,.,.,/
Cc1cccc(-c2cccc3c4c([nH]c23)[C@@H]2C[C@H](N(C)C(=O)Nc3ccccc3)[C@H]([C@H](C)O)CN2CC4)c1,/,/,/,.,.,.,/
C[C@]1(C(=O)NCCN2CCOCC2)C=C[C@@H](Cc2ccccc2)N1C(=O)c1ccccc1,.,.,.,.,.,20.8,.
COCCNC(=O)c1cccc(OC2CCN(Cc3cccc(C(C)=O)c3)CC2)c1,.,.,.,.,.,26.5,.
CCN(C)C(=O)CN1C(=O)C2CCCCN2C(=O)c2ccccc21 (centres undefined),/,/,/,.,.,.,/
O=C(c1cccc(F)c1)N1CCCC(c2nc(-c3cccs3)no2)C1 (centres undefined),/,/,/,.,.,.,/
CNC(=S)N(Cc1cccs1)Cc1cc2cc(OC)ccc2[nH]c1=O,.,.,.,.,.,42.4,72.6
Nc1cccc2c3c(oc12)CCCC3,.,.,.,.,.,18,.
COCCNC(=O)C1CCCN(C(=O)c2csc3ccccc23)CC1 (centres undefined),.,/,/,.,.,.,/
O=C(N/N=C/c1c[nH]c2ccc(Br)cc12)c1ccn(Cc2ccc(Cl)cc2)n1,.,.,.,.,.,.,/
C=CS(=O)(=O)N(Cc1ccc(F)cc1)C(=C)C(=O)OC,/,/,/,.,.,.,/
CCOC(=O)CC[C@H]1CC[C@]2(CCCN(C(=O)c3ccc4ccccc4n3)C2)O1,/,/,/,.,.,.,/

# High-throughput results deposited in PubChem BioAssay by The Scripps Research Institute Molecular Screening Center.
